System: MS2 coat protein
Experiment: apparent Kd, MS2 coat protein; higher = weaker binding; RNA-MaP array; FMN 200 µM where present
Summary of the method: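 The apparent Kd is the median of filtered binding-curve fits, one per cluster, to green signal normalised to red-channel RNA signal and control-cluster median Fmax. The clusters were on Illumina sequencing chips, and stalled E. coli RNA polymerase had transcribed the designs on them. Titration used SNAP-549-labelled MS2 coat protein from 0.7 or 1.5 nM, doubling to 3 µM, without and then with constant ligand, in 100 mM Tris-HCl pH 7.5, 80 mM KCl, 4 mM MgCl2, BSA, DTT, yeast tRNA and Tween-20.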

[1] = designed as: OFF switch for flavin mononucleotide, no ligand
[2] = ligand present: flavin mononucleotide, designed as: OFF switch for flavin mononucleotide
[3] = designed as: ON switch for flavin mononucleotide, no ligand
[4] = ligand present: flavin mononucleotide, designed as: ON switch for flavin mononucleotide

| Sequence | apparent Kd [1] [nM] | apparent Kd [2] [nM] | apparent Kd [3] [nM] | apparent Kd [4] [nM] |
| --- | --- | --- | --- | --- |
| AAAAGCAAAGGAUAUACAUGAGGAUCACCCAUGUAAAAAAGAAAAGAGUAUAUGGCAUGUAGAAGGUUGCGUGG | 34.5 | 49.8 |  |  |
| GCGUCACAAUUAGAACCGAUACGAACAUGAGGAUCACCCAUGUAGGAUAUGCUAGAAGUUGAGUUGCAGAAGGACAUUUAUCGC | 11.1 | 10.6 |  |  |
| AGAUAAUAGCAGAAGGGCCAUGGACAUGAGGAUCACCCAUGUAACGGUGGACUCAUUUGUGAAGGGCAGGAUAUGCAAUAAAGA | 160 | 13.4 |  |  |
| UAUAUAUAGUAAGGAUAUGUAAUUAUCUUAUAAACAGAAGGUACUGACAUGAGGAUCACCCAUGUUUUAGUGUGGGCAUGUAGA | 56.9 | 60.1 |  |  |
| AAUAACAGAGGAUAUACUAUUUUAUGUGUUUGUUAUUUUAAACAUGAGGAUCACCCAUGUAGAAGGCUGAAUGA | 26.4 | 26.4 |  |  |
| UAGUAUAACGAAGGAUAUGGAUACAUGAGGAUCACCCAUGUAUUUUUUGUGAUUUUAAAAUUGAUCCAGAAGGUCGUAUAAUUA | 23.6 | 28.2 |  |  |
| UUCGUGCAGCAUUGCUGUACGCGUACAUGAGGAUCACCCAUGUAGGAUAUGGUAGGCAAAGCUUACUAGAAGGAUAUAGUGAUC | 109 | 114 |  |  |
| GAGAAGAAGUUAGGAUAUUGGAUAGGGACGGAAUAAGAAGGAGCAAGACAUGAGGAUCACCCAUGUGUAGAAGAAGAGAUCCUC | 520 | 384 |  |  |
| UAAUAAAGCAGUGUAUUAAGAUCACAUGAGGAUCACCCAUGUAAGGAUAUGAGCAGAAAAUCUGCUCAGAAGGUACGAACACUG | 9.51 | 32.4 |  |  |
| AAGAAGUAAGGAUAUGGCCGGGUCCCUGGGUUUGGACCCGGCUAGAAGGUACAUGAGGAUCACCCAUGUAAGAA | 14.7 | 15.4 |  |  |
| CUUUUGUGAGGAUAUCAGUAGUUAAAAAAUAAAAUUACUACUGAGAAGGCACAUGAGGAUCACCCAUGUUCCUC | 42.5 | 308 |  |  |
| ACCACAGACCAGAAGGGUGAUCGGCCAUGAUACACAGGAUAUGGUCACAUGAGGAUCACCCAUGUAUGGGUUGUGUGACCCAGC |  |  | 70 | 91.7 |
| AGACUGAAGCAAGGAUAUUGUAAGGUUAUCGUACAAGAAGGUGCUGUUUAUGUCUCUUAACAUGAGGAUCACCCAUGUUUUGAA |  |  | 18.4 | 18.1 |
| ACGUUUUAUGCAGGAUAUUGACUUAUAUUUAAACAAGAAGGGCAUUACAUGAGGAUCACCCAUGUUAUCAUGGUAUUUAAGUUC | 40 | 60.4 |  |  |
| UCAUUUCAGAAAGGAUAUUAAUUCAUGACGAUACAUGAGGAUCACCCAUGUUAAGAAGGUUCUAAUACAAAUAAUGCAUUGUUC | 13.2 | 10.5 |  |  |
| AAAUGGAACUAAGGAUAUCUGUAUUUUGUUGAAACAUGAGGAUCACCCAUGUUCAUGAAAUUAUAGGAGAAGGUAGAUCCAUAA |  |  | 4.51 | 4.6 |
| ACUGACAUGAGGAUCACCCAUGUCUUGAAUAGGUCAAAUUCACAGGAUAUGCACGCGGACAGAGUGCAGAAGGGUGAUGCAAUG |  |  | 44 | 11.8 |
| AACUUGCGCACAGGAUAUCCACGGAGCGGACGUGGAGAAGGGUGACAUGAGGAUCACCCAUGUACGUAAGUCUAGAUCACUUCC |  |  | 198 | 19.1 |
| UACAUGAGGAUCACCCAUGUUUUGUCGUGUAUGGUAUUUAUCUAGGAUAUCAAGUUGUUUAUUUAUGAGAAGGAGAAUAUUAAU | 34.3 | 38.1 |  |  |
| AACAUGAGGAUCACCCAUGUCCCACCAGAAGGCUGGCGGUCGUGAGAAAGGCCACGACAAAUAACAGAGGAUAUGGUGAAUGCA |  |  | 101 | 19.1 |
| AAAAAAAAUGUGUAGGAUAUCAGUAAAAAUACAUGAGGAUCACCCAUGUUCAAAAAAAAAAAAACUGAGAAGGACACGGGAAGUCC |  |  | 48.5 | 30.3 |
| CUCUUUAGUCAGGAUAUCGUGAGGCUAAUUAUACGAGAAGGGACGACAUGAGGAUCACCCAUGUGGUCUUAGAG | 17.4 | 32.1 |  |  |
| CUGAGCUGAGGAUAUACAUGAGGAUCACCCAUGUGUUAGAGCUUGCGUACAGGCAGAUGUAGAAGGCAGUUCGG | 17.4 | 49.7 |  |  |

— the EternaBench riboswitch data
